Reference: ChEMBL document CHEMBL4004797, “Design and synthesis of formononetin-dithiocarbamate hybrids that inhibit growth and migration of PC-3 cells via MAPK/Wnt signaling pathways” (Eur J Med Chem, 2017)
Active and inactive are the calls of the source. The rule behind the calls is not given here.

Experiments:
[1] = tested on: MGC-803; test: Cytotoxicity against human MGC803 cells assessed as inhibition of cell viability after 48 hrs by MTT assay; type: functional, cell-based; settings: MGC-803, 48 h
Summary of the method: (§1)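 Cells grown in RPMI 1640 with 10% FBS, penicillin and streptomycin at 37 °C under 5% CO2. After 24 h, medium replaced with medium containing various concentrations. Exposure 48 h, then MTT read-out at 570 nm. IC50 is the concentration giving 50% proliferation inhibition, from dose-response curves; mean ± SD of three independent experiments.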

[2] = tested on: PC-3; test: Cytotoxicity against human PC3 cells assessed as inhibition of cell viability after 48 hrs by MTT assay; type: functional, cell-based; settings: for IC50: PC-3, 48 h; summary of the method: as §1
[3] = tested on: ECa-109 cell line; test: Cytotoxicity against human EC109 cells assessed as inhibition of cell viability after 48 hrs by MTT assay; type: functional, cell-based; settings: ECa-109, 48 h; summary of the method: as §1
[4] = tested on: PC-3; test: Downregulation of cyclin D1 levels in human PC3 cells after 48 hrs by Western blot method; type: functional, cell-based
Summary of the method: (§2)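 PC-3 cells treated 48 h at 0, 0.1, 0.5 or 2.5 μM, then lysed in RIPA buffer with protease inhibitors. Protein measured by BCA, separated by SDS-PAGE, transferred to nitrocellulose, blocked in 5% milk, probed overnight at 4 °C for cyclin D1, CDK4, cyclin A and cyclin B1, detected by ECL. Bands quantified; three independent experiments.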

[5] = tested on: PC-3; test: Cell cycle arrest in human PC3 cells assessed as accumulation at S phase at 0.5 uM after 48 hrs by propidium iodide staining-based flow cytometric method (reference value: 26.54%); type: functional
[6] = tested on: PC-3; test: Induction of apoptosis in human PC3 cells assessed as early apoptotic cells at 0.1 uM after 48 hrs by annexin V-FITC/propidium iodide staining-based flow cytometric method (reference value: 4.7%); type: functional
[7] = tested on: PC-3; test: Downregulation of TCF4 levels in human PC3 cells after 48 hrs by Western blot method; type: functional, cell-based
Summary of the method: (§3)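 Wnt pathway proteins probed by Western blot in PC-3 cells after 48 h at 0, 0.1, 0.5 or 2.5 μM. RIPA lysis, SDS-PAGE, nitrocellulose, overnight primary antibody at 4 °C, ECL detection. Expression quantified from three independent experiments.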

[8] = molecular target: Transcription factor Jun (Homo sapiens) (UniProt P05412); test: Inhibition of c-Jun phosphorylation in human PC3 cells after 48 hrs by Western blot analysis; type: cell-based
Sequence of Transcription factor Jun (Homo sapiens) (P05412 whole entry): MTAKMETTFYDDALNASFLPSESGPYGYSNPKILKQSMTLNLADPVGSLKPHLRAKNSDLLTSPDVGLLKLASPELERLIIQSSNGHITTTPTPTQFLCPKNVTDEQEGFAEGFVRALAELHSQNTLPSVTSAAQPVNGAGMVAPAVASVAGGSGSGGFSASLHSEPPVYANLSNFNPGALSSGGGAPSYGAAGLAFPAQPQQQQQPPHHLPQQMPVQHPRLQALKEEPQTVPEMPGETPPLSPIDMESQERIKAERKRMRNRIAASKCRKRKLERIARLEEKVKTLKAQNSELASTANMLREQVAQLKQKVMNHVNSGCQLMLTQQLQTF
Summary of the method: (§4)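 PC-3 cells exposed 48 h to 0, 0.1, 0.5 or 2.5 μM. RIPA lysates, BCA protein assay, SDS-PAGE, nitrocellulose transfer, 5% milk block, primary antibodies overnight at 4 °C against p-ERK, p-c-Jun, c-Myc, p38 and p-p38, secondary 1:5000 for 2 h, ECL detection. Levels quantified from three independent experiments.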

[9] = tested on: PC-3; test: Cell cycle arrest in human PC3 cells assessed as accumulation at G1 phase at 0.1 uM after 48 hrs by propidium iodide staining-based flow cytometric method (reference value: 54.65%); type: functional
[10] = tested on: PC-3; test: Anticlonogenic activity against human PC3 cells assessed as colony formation efficiency at 2.5 uM after 1 week by crystal violet staining-based assay relative to control; type: functional
Summary of the method: (§5)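 PC-3 cells seeded, grown 24 h, then given fresh medium containing a range of concentrations and treated for one week. Washed with PBS, fixed in 4% paraformaldehyde, stained with 0.1% crystal violet, imaged. Colonies counted and colony formation efficiency calculated relative to control. Three independent experiments.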

[11] = tested on: PC-3; test: Induction of apoptosis in human PC3 cells assessed as late apoptotic cells at 0.1 uM after 48 hrs by annexin V-FITC/propidium iodide staining-based flow cytometric method (reference value: 1.3%); type: functional
[12] = tested on: PC-3; test: Downregulation of beta-catenin levels in human PC3 cells after 48 hrs by Western blot method; type: functional, cell-based; summary of the method: as §3
[13] = molecular target: Myc proto-oncogene protein (Homo sapiens) (UniProt P01106); test: Inhibition of c-Myc expression in human PC3 cells after 48 hrs by Western blot analysis
Sequence of Myc proto-oncogene protein (Homo sapiens) (P01106 whole entry): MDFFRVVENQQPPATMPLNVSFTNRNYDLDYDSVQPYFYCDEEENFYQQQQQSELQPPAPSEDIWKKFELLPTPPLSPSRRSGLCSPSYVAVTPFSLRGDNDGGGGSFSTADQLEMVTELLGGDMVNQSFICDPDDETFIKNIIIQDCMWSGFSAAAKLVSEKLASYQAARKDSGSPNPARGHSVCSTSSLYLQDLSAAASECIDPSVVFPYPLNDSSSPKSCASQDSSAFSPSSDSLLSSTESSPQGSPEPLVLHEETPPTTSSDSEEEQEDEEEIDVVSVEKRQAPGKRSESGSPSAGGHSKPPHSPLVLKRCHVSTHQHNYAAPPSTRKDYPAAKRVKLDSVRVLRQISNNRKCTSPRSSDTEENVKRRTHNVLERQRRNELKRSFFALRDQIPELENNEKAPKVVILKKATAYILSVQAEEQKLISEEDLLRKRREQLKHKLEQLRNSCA

[14] = tested on: PC-3; test: Cell cycle arrest in human PC3 cells assessed as accumulation at G2 phase at 0.5 uM after 48 hrs by propidium iodide staining-based flow cytometric method (reference value: 18.31%); type: functional
[15] = tested on: PC-3; test: Antimigratory activity in human PC3 cells at 0.1 to 2.5 uM after 48 hrs by Hoechst 33258 staining-based transwell assay; type: functional, cell-based
Summary of the method: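 Transwell migration: upper chamber holds 10^4 PC-3 cells in medium with 1% FBS plus 0, 0.1, 0.5 or 2.5 μM compound. Lower chamber holds medium with 20% FBS as chemoattractant. After 48 h both chambers washed with PBS, stained with Hoechst 33258, and migrated cells counted by high-content imaging. Three independent experiments.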

[16] = tested on: PC-3; test: Induction of apoptosis in human PC3 cells assessed as late apoptotic cells at 0.5 uM after 48 hrs by annexin V-FITC/propidium iodide staining-based flow cytometric method (reference value: 1.3%); type: functional
[17] = tested on: PC-3; test: Cell cycle arrest in human PC3 cells assessed as accumulation at G2 phase at 2.5 uM after 48 hrs by propidium iodide staining-based flow cytometric method (reference value: 18.31%); type: functional
[18] = tested on: PC-3; test: Cell cycle arrest in human PC3 cells assessed as accumulation at G2 phase at 0.1 uM after 48 hrs by propidium iodide staining-based flow cytometric method (reference value: 18.31%); type: functional
[19] = tested on: PC-3; test: Upregulation of Axin levels in human PC3 cells after 48 hrs by Western blot method; type: functional, cell-based; summary of the method: as §3
[20] = tested on: PC-3; test: Anticlonogenic activity against human PC3 cells at 2.5 uM after 1 week by crystal violet staining-based assay; type: functional, cell-based; summary of the method: as §5
[21] = tested on: PC-3; test: Cell cycle arrest in human PC3 cells assessed as accumulation at S phase at 0.1 uM after 48 hrs by propidium iodide staining-based flow cytometric method (reference value: 26.54%); type: functional
[22] = tested on: PC-3; test: Induction of apoptosis in human PC3 cells assessed as early apoptotic cells at 2.5 uM after 48 hrs by annexin V-FITC/propidium iodide staining-based flow cytometric method (reference value: 4.7%); type: functional
[23] = tested on: GES1; test: Cytotoxicity against human GES-1 cells assessed as inhibition of cell viability after 48 hrs by MTT assay; type: cell-based; settings: GES1, 48 h; summary of the method: as §1
[24] = tested on: PC-3; test: Downregulation of CDK4 levels in human PC3 cells after 48 hrs by Western blot method; type: functional, cell-based; summary of the method: as §2
[25] = tested on: PC-3; test: Cell cycle arrest in human PC3 cells assessed as accumulation at G1 phase at 2.5 uM after 48 hrs by propidium iodide staining-based flow cytometric method (reference value: 54.65%); type: functional
[26] = organism: Homo sapiens; test: Inhibition of ERK phosphorylation in human PC3 cells after 48 hrs by Western blot analysis; type: cell-based; summary of the method: as §4
[27] = tested on: PC-3; test: Upregulation of Bax levels in human PC3 cells at 0.1 to 2.5 uM after 48 hrs by Western blot method; type: functional, cell-based
Summary of the method: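 Bax protein measured by Western blot in PC-3 cells after 48 h at 0, 0.1, 0.5 or 2.5 μM: RIPA lysis, SDS-PAGE, nitrocellulose transfer, overnight primary antibody at 4 °C, ECL detection.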

[28] = tested on: PC-3; test: Induction of apoptosis in human PC3 cells assessed as late apoptotic cells at 2.5 uM after 48 hrs by annexin V-FITC/propidium iodide staining-based flow cytometric method (reference value: 1.3%); type: functional
[29] = molecular target: MAP kinase p38 (Homo sapiens) (UniProt O15264+Q15759+Q16539+P53778); test: Inhibition of p38 phosphorylation in human PC3 cells after 48 hrs by Western blot analysis; type: cell-based; summary of the method: as §4
[30] = tested on: PC-3; test: Cytotoxicity against human PC3 cells assessed as inhibition of cell growth at 2.5 uM after 6 to 12 hrs by MTT assay; type: functional, cell-based
[31] = tested on: PC-3; test: Induction of apoptosis in human PC3 cells assessed as early apoptotic cells at 0.5 uM after 48 hrs by annexin V-FITC/propidium iodide staining-based flow cytometric method (reference value: 4.7%); type: functional
[32] = tested on: PC-3; test: Cell cycle arrest in human PC3 cells assessed as accumulation at S phase at 2.5 uM after 48 hrs by propidium iodide staining-based flow cytometric method (reference value: 26.54%); type: functional
[33] = tested on: PC-3; test: Downregulation of p38 levels in human PC3 cells after 48 hrs by Western blot analysis; type: functional, cell-based; summary of the method: as §4
[34] = tested on: PC-3; test: Cell cycle arrest in human PC3 cells assessed as accumulation at G1 phase at 0.5 uM after 48 hrs by propidium iodide staining-based flow cytometric method (reference value: 54.65%); type: functional

Work on `COc1ccc(-c2coc3cc(OCCSC(=S)N4CCN(C(=O)OC(C)(C)C)CC4)ccc3c2=O)cc1` yielded an IC50 [1] of 11.6 µM, an IC50 [2] of 3.64 µM and an IC50 [3] of 4.09 µM.

`O=c1[nH]cc(F)c(=O)[nH]1` [FLUOROURACIL] gave an IC50 [1] of 7.21 µM, an IC50 [2] of 29.3 µM and an IC50 [3] of 10.3 µM.

`COc1ccc(-c2coc3cc(OCCCSC(=S)N4CCOCC4)ccc3c2=O)cc1` showed an IC50 [1] of 49.6 µM, an IC50 [2] of 27.4 µM and an IC50 [3] of 34 µM.

`COc1ccc(-c2coc3cc(OCCCBr)ccc3c2=O)cc1` showed an IC50 [1] of 64.9 µM, an IC50 [2] of 62.6 µM and an IC50 [3] of 39.7 µM.

`COc1ccc(-c2coc3cc(OCCCCSC(=S)N4CCN(C(=O)OC(C)(C)C)CC4)ccc3c2=O)cc1` gave an IC50 [1] of 31.3 µM, an IC50 [2] of 4.61 µM and an IC50 [3] of 8.84 µM.

`COc1ccc(-c2coc3cc(OCCCCCBr)ccc3c2=O)cc1` was tested, and the IC50 [1] was greater than 100 µM, the IC50 [2] was 44.8 µM and the IC50 [3] was 59.1 µM.

Compound `COc1ccc(-c2coc3cc(O)ccc3c2=O)cc1` [FORMONONETIN] has an IC50 [1] greater than 100 µM, an IC50 [2] of 57 µM and an IC50 [3] greater than 100 µM.

`COc1ccc(-c2coc3cc(OCCCSC(=S)N4CCCC4)ccc3c2=O)cc1` was tested, and the IC50 [1] was 40 µM, the IC50 [2] was 19.4 µM and the IC50 [3] was 30.8 µM.

In the case of `COc1ccc(-c2coc3cc(OCCCSC(=S)N4CCN(C)CC4)ccc3c2=O)cc1`, the IC50 [1] is reported as 21.9 µM, the IC50 [2] is reported as 2.21 µM and the IC50 [3] is reported as 24.2 µM.

In the case of `COc1ccc(-c2coc3cc(OCCCSC(=S)N4CCN(C(C)=O)CC4)ccc3c2=O)cc1`, the IC50 [1] is reported as 39.4 µM, the IC50 [2] is reported as 4.31 µM and the IC50 [3] is reported as 24.7 µM.

For `COc1ccc(-c2coc3cc(OCCCSC(=S)N4CCN(Cc5ccccc5)CC4)ccc3c2=O)cc1`, the IC50 [1] was 43.8 µM, the IC50 [2] was 14.9 µM and the IC50 [3] was 25.3 µM.

`CCN1CCN(C(=S)SCCCOc2ccc3c(=O)c(-c4ccc(OC)cc4)coc3c2)CC1` gave an IC50 [1] of 54 µM, an IC50 [2] of 7.08 µM and an IC50 [3] of 36.9 µM.

Work on `COc1ccc(-c2coc3cc(OCCCCBr)ccc3c2=O)cc1` yielded an IC50 [1] of 52.7 µM, an IC50 [2] of 55.6 µM and an IC50 [3] of 66.3 µM.

Work on `COc1ccc(-c2coc3cc(OCCCSC(=S)N4CCN(c5ccccn5)CC4)ccc3c2=O)cc1` yielded an IC50 [1] of 42 µM, an IC50 [2] of 17.4 µM and an IC50 [3] of 38.3 µM.

With `COc1ccc(-c2coc3cc(OCCBr)ccc3c2=O)cc1` the IC50 [1] was greater than 100 µM, the IC50 [2] was 41.9 µM and the IC50 [3] was 55.1 µM.

For `COc1ccc(-c2coc3cc(OCCCSC(=S)N4CCN(C(=O)OC(C)(C)C)CC4)ccc3c2=O)cc1`, the Activity [4] was “Dose-dependent effect”, the Activity [5] was 29.69% and the Activity [6] was 6.2%. The Activity [7] was “Dose-dependent effect”, the inhibition [8] was “Dose-dependent effect” and the Activity [9] was 55.6%. The Activity [10] was 6%, the Activity [11] was 1.1% and the Activity [12] was “Dose-dependent effect”. For the same compound, the inhibition [13] was “Dose-dependent effect”, the IC50 [1] was 6.07 µM and the Activity [14] was 9.1%. For the same compound, the Activity [15] was “Dose-dependent effect”, the Activity [16] was 1.3% and the Activity [17] was 3.66%. The Activity [18] was 17.3%, the Activity [19] was “Dose-dependent effect” and the Activity [20] was “Dose-dependent effect”. It also gave an Activity [21] of 26.75%, an Activity [22] of 5.5% and an IC50 [23] greater than 100 µM. For the same compound, the Activity [2] was “Dose-dependent effect”, the IC50 [2] was 1.97 µM and the IC50 [3] was 3.54 µM. For the same compound, the Activity [24] was “Dose-dependent effect”, the Activity [25] was 83.32% and the inhibition [26] was “Dose-dependent effect”. For the same compound, the Activity [27] was “inactive”, the Activity [28] was 0.9% and the inhibition [29] was “Dose-dependent effect”. For the same compound, the “growth inhibition (GI)” value [30] was “Active”, the Activity [31] was 5.7% and the Activity [32] was 10.33%. For the same compound, the Activity [33] was “Dose-dependent effect” and the Activity [34] was 61.29%.
